These results are taken from PubChem BioAssay.

Assay [1] can be described thus: inhibitors of TNFa-induced NFkB p65 translocation, primary screen, imaging, HUVEC, MLSMR starter and 10KST1 sets (AID 438;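 active = inhibition above 20% together with a positive visual image hit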;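 also: compound added about 3h40 before a 20 min TNFalpha stimulation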;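 as to inhibition: signal is the nuclear over cytoplasmic p65 intensity ratio per well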). Conditions: HUVEC TNFa-induced p65 nuclear translocation; cell count: measured here: nuclei count (cytotoxicity indicator), at 2.08 µM; inhibition: at 2 µM, stronger effect = higher value, 0% TNFa-plus-vehicle, 100% no-TNFa wells.
Assay [2] is described as follows: endothelial E-selectin expression blockers – imaging, HUVEC, immunofluorescence, MLSMR starter and 10KST1 sets, primary screen (AID 487;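 active = visually confirmed hit in the image check and inhibition above 20%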;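 as to inhibition: signal is fraction of cell area covered by stained E-selectin grains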;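 as to nuclei count: 100% = median nuclei count of all wells on the same plate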). Conditions: HUVEC TNFalpha-induced E-selectin immunofluorescence imaging, at 2 µM; inhibition: stronger effect = higher value; nuclei count: measured here: cell number, toxicity.
Assay [3] can be described thus: Primary imaging screen for DUSP6 inhibitors that restore phospho-Erk in transfected HeLa cells, chemical complementation (AID 609;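 active = compounds giving at least 50% inhibition in the cell-based MKP-3 phosphatase rescue imaging test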;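 as to inhibition: phospho-Erk level distribution per well compared with pooled transfected vehicle control wells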). Conditions: HeLa MKP-3 transfected, phospho-Erk imaging KS statistic, at 10 µM, cells stimulated with TPA for 15 min.
The target in assay [4] is Dual specificity protein phosphatase 6 (Homo sapiens) (UniProt Q16828). Described as above. The conditions noted are these: HeLa MKP-3 transfected, phospho-Erk imaging KS statistic; at 10 µM; stronger effect = higher value; cells stimulated with TPA for 15 min.
Sequence of Dual specificity protein phosphatase 6 (Homo sapiens) (Q16828 whole entry, looked up): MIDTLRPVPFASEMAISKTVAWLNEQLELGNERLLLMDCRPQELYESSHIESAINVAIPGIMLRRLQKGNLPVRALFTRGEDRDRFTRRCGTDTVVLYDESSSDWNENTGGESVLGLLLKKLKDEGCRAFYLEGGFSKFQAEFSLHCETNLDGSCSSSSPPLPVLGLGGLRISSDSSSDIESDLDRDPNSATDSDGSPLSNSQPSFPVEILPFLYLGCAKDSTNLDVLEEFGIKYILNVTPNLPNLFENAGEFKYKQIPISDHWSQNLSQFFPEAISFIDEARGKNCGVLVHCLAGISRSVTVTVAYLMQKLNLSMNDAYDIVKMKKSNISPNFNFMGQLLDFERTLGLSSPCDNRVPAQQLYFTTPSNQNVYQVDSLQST
Assay [5] has as its target Voltage-gated potassium channel subunit beta-2 (Rattus norvegicus) (UniProt P62483). Briefly: inhibitors of rat Kvbeta2 reductase activity – biochemical, NADPH fluorescence, primary screen (AID 622;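 active = fluorescence slope higher than the sample average by over 3 SD, cut at about -0.22 in these data, passing the limit was not always enough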;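 also: slope of raw intensity against log time taken from 70 to 1610 s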). Conditions: recombinant KvBeta, 4-cyanobenzaldehyde reduction, at 10 µM, stronger effect = higher value.
Assay [6] has the same target. Briefly: enhancers of rat Kvbeta2 NADPH turnover – biochemical, NADPH fluorescence, primary screen (AID 623).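 Also: fluorescence intensity change per second fitted from 20 to 320 s.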 The conditions noted are these: Recombinant KvBeta, NADPH fluorescence decrease slope, 10 min; at 10 µM; stronger effect = lower value.
Assay [7] concerns the target Muscarinic acetylcholine receptor M4 (Homo sapiens) (UniProt P08173). In words: M4-linked GIRK flux change, two-sided – cell-based, HEK293 M4/GIRK, thallium flux, BTC-AM, M4 allosteric agonist project, primary screen (AID 625;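 active = fluorescence slope after compound addition differing from the mean of all tested samples at 99.7% confidence, mostly higher but some lower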;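 also: thallium influx through GIRK channels coupled to M4 in HEK293 cells with BTC-AM dye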). The conditions noted are these: at 10 µM, actives lie on both sides. Summed up:
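System: HEK293 cells with M4 receptor and GIRK channels | Incubation: Cells overnight at 37 °C, BTC-AM loading 1 h, reads 2 min total | Technique: Kinetic BTC-AM fluorescence sampled at 1 Hz, 10 s pre-addition baseline | Measure: Post-addition slope, 15–24 s, of baseline-normalized fluorescence | Control set: Carbachol positive, DMSO negative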

A short description of assay [8]: inhibitors of larval lipid processing in zebrafish, primary screen, whole organism, PED6 fluorescence, gall bladder and intestine (AID 686;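 active = a full or partial loss of lipid-probe fluorescence in the fish gall bladder, intestine or both, judged by eye; inactive = no fluorescence loss, or compound toxic to the fish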;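 also: larvae 5 to 7 days old with five fish per well; signal comes from phospholipase A2 cleavage of quenched PED6 carried via bile; overnight exposure to compound and PED6 before scoring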). The conditions noted are these: Zebrafish larvae PED6 lipid processing, fluorescence scoring; screened at 20 µM (by protocol). Summed up:
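Test system – live zebrafish larvae aged 5-7 days, whole organism · Buffer or medium – E3 fish medium · Reagent – quenched phospholipase substrate PED6, 100 nM final, ingested by larvae · Doses – 20 µM single dose · Incubation – overnight compound and PED6 incubation · Technique – visual fluorescence microscopy scoring of gall bladder, gut · Read-out basis – visual per-well fluorescence inhibition score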

Assay [9] is described as follows: loss of swimming-algae plug formation – whole organism, Chlamydomonas reinhardtii, WT vs cilia-less mutant, absorbance, 96-well, primary screen (AID 463189;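 active = inhibition at or above 50% relative to wild type and mutant plate controls; inactive = inhibition below 50%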;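 also: 0% = wild type cc124 cells in DMSO and 100% = ciliumless bld1 mutant cells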). Conditions: Chlamydomonas reinhardtii gravitaxis, OD600 absorbance, 2 days; at 10 µM; stronger effect = higher value.
The mark [10] stands for this setting: measured here: cell density z-score.
The mark [11] stands for this setting: measured here: nuclear c-Myc green intensity z-score.
[12] abbreviates: measured here: nuclear pErk red intensity z-score, stronger effect = higher value.

Active and inactive are the calls of the source.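 The calls were made as follows, unless noted: active = NADPH fluorescence slope more negative than the mean of all samples by about 3 SD, 99.7% confidence; inactive = the rest.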

Sequence of Voltage-gated potassium channel subunit beta-2 (Rattus norvegicus) (P62483 whole entry, looked up): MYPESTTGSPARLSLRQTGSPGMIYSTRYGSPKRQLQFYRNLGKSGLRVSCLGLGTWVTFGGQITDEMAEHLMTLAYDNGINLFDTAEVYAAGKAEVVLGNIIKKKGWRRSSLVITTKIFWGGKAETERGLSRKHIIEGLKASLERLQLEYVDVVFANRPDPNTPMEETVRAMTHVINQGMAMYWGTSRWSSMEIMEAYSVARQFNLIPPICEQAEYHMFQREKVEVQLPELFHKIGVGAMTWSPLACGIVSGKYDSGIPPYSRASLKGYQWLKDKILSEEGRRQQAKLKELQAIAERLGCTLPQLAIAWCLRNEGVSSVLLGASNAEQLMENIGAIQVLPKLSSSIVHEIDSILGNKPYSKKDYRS
Sequence of Muscarinic acetylcholine receptor M4 (Homo sapiens) (P08173 whole entry, looked up): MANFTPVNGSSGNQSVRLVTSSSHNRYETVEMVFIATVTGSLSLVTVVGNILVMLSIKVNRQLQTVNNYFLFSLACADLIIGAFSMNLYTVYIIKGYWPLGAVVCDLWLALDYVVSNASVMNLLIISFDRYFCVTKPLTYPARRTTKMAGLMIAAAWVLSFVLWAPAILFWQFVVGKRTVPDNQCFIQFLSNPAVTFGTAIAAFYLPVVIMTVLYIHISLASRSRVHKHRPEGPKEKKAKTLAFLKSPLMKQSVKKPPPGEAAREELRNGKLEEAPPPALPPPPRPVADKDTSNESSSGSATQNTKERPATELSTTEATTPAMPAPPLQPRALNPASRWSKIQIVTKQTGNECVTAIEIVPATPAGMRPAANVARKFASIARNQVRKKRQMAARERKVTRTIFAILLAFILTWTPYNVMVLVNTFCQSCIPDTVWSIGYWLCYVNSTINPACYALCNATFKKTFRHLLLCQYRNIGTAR

As to `CC(=O)[C@H]1[C@@H]2C(=O)N(c3cccc(Cl)c3)C(=O)[C@@H]2[C@H]2c3ccccc3C=CN21`, the cell count in assay [1] is 652. Further, the inhibition is 0% (inactive) in assay [1], 5.3% (inactive) in assay [2], -2.47% (inactive) in assay [4] and 18.1% (inactive) in assay [9]. Besides, the nuclei count in [2] was found to be 144%. Besides, the z-score in [3] (setting [10]) was 0.229; in assay [3] (setting [11]), 0.26; in assay [3] (setting [12]), -0.893. In addition, the fluorescence slope in assay [5] was -0.495 (inactive); in [7], 0.00696 (inactive). Besides, the NADPH fluorescence slope in [6] was -3.6e-05 (inactive). The call in assay [8] was inactive.
`COc1cc(S(=O)(=O)N2CCN(c3ccc(F)cc3)CC2)ccc1Cl`: the cell count in assay [1] was 609. The inhibition in assay [1] was -2.2% (inactive); in assay [2], -32.9% (inactive); in assay [4], -7.67% (inactive); in [9] it was -4.27% (inactive). Also, in assay [2], the nuclei count was determined as 124%. In addition, the results for the z-score in [3] (setting [10]), in [3] (setting [11]) and in [3] (setting [12]) were -0.486, -0.838 and 0.956, respectively. Further, the fluorescence slope is -0.449 (inactive) in assay [5] and 0.00423 (inactive) in [7]. Also, the NADPH fluorescence slope in assay [6] is -4.1e-05 (inactive). Besides, the result in assay [8] was inactive.
For the molecule `CCCCc1nc(N2CCOCC2)c(C#N)c2c1COC(C)(C)C2`, in assay [1], the cell count was 530. Further, the inhibition in assay [1] was -4.2% (inactive); in assay [2], -202% (inactive); in [4], 15.4% (inactive); in assay [9] it was 1.03% (inactive). In assay [2], this molecule showed a nuclei count of 149%. Besides, the z-score in assay [3] (setting [10]) is 1.13; in assay [3] (setting [11]) it was -0.937; in assay [3] (setting [12]), -0.238. Also, the figures for the fluorescence slope in [5] and in [7] were -0.458 (inactive) and 0.00404 (inactive), respectively. Besides, the NADPH fluorescence slope in [6] is -6.7e-05 (inactive). Further, in assay [8], the outcome was inactive.
For the molecule `COCCCNC(=O)c1c(N)n(/N=C/c2cccnc2)c2nc3ccccc3nc12`, the cell count in assay [1] was determined as 719. Also, the inhibition in assay [1] is 4.4% (inactive); in assay [2], 0.4% (inactive); in [4], 4.25% (inactive); in assay [9] it was -6.04% (inactive). Further, the nuclei count in assay [2] came to 113%. In addition, the z-score in assay [3] (setting [10]) is -0.256; in assay [3] (setting [11]), 0.735; in [3] (setting [12]) it was 2.99. Besides, the fluorescence slope in assay [5] is -0.253 (inactive); in assay [7] it was 0.00597 (inactive). Moreover, the NADPH fluorescence slope in [6] was -3.5e-06 (inactive). Further, the call in assay [8] was inactive.
Turning to `CCCn1c(SCC(N)=O)nc2c(c1=O)C1(CCCC1)Cc1ccccc1-2`, the cell count in [1] was 555. In addition, the inhibition is -8% (inactive) in [1], 20.3% (inactive) in [2], 1.98% (inactive) in [4] and -1.68% (inactive) in [9]. Besides, the nuclei count in assay [2] is 170%. The z-score in assay [3] (setting [10]) turned out to be 0.28; in assay [3] (setting [11]), 0.545; in assay [3] (setting [12]), 0.00156. Moreover, the fluorescence slope in assay [5] is -0.386 (inactive); in [7] it was 0.00485 (inactive). For the same molecule, the NADPH fluorescence slope in assay [6] is -5.2e-05 (inactive). In addition, the molecule was called inactive in [8].
Take `C=C(C)CSc1nnc2n(C)c(=O)c3c4c(sc3n12)CCC4`: in assay [1], the cell count was 334. For the same molecule, the inhibition in [1] was 8.5% (inactive); in assay [2] it was -1.8% (inactive); in assay [4], 15.4% (inactive); in assay [9], 41.8% (inactive). The nuclei count in assay [2] was determined as 118%. The z-score was 1.02 in assay [3] (setting [10]), -0.186 in assay [3] (setting [11]) and -0.897 in assay [3] (setting [12]). Moreover, the figures for the fluorescence slope in [5] and in [7] were -0.438 (inactive) and 0.00483 (inactive), respectively. Besides, the NADPH fluorescence slope in [6] was -0.000119 (inactive). Also, in [8], the molecule was classed as inactive.
Turning to `CCOC(=O)c1c(NC(=O)CN2CCOCC2)sc2c1CC(C)(C)OC2`, the cell count in assay [1] was 525. The inhibition in assay [1] is -12.5% (inactive); in assay [2] it was -92.8% (inactive); in assay [4], 3.49% (inactive); in assay [9], -12.3% (inactive). The molecule also returned a nuclei count in assay [2] of 146%. Moreover, the z-score in assay [3] (setting [10]) is 0.295; in assay [3] (setting [11]), -0.682; in assay [3] (setting [12]), -0.184. Moreover, the fluorescence slope is -0.465 (inactive) in assay [5] and 0.00443 (inactive) in [7]. Besides, in [6], the NADPH fluorescence slope is -4.6e-05 (inactive). For the same molecule, in [8], the call was inactive.
Take `Cn1cc(Cl)nc1C(O)c1ccccc1` (centres undefined): the cell count in [1] was 629. The inhibition in [1] is -11% (inactive); in assay [2], -61.5% (inactive); in assay [4] it was -0.233% (inactive); in assay [9], 20.3% (inactive). The nuclei count in assay [2] came out at 174%. In addition, the z-score in assay [3] (setting [10]) is 0.432; in [3] (setting [11]) it was -0.744; in [3] (setting [12]) it was -0.497. The fluorescence slope is -0.481 (inactive) in [5] and 0.00721 (inactive) in assay [7]. In addition, the NADPH fluorescence slope in assay [6] is -2.6e-05 (inactive). The molecule was classed as inactive in assay [8].
Take `CCOC(=O)CSc1nc(N)c(C(=O)Nc2ccc(N(C)C)cc2)s1`: in assay [1], the cell count stood at 703. For the same molecule, the inhibition in assay [1] was -7% (inactive); in assay [2], -123% (inactive); in [4] it was 1.98% (inactive); in assay [9] it was -7.12% (inactive). Also, the nuclei count in [2] stood at 188%. The z-score in [3] (setting [10]) is -1.17; in [3] (setting [11]), 1.84; in assay [3] (setting [12]), -1.52. The fluorescence slope in assay [5] was -0.46 (inactive); in [7], 0.00383 (inactive). In addition, the NADPH fluorescence slope in [6] is -6.8e-05 (inactive). Also, in assay [8], the outcome was “active; weak signal in gallbladder and intestine”.
For the molecule `CCCOc1ccc(C2/C(=C(/O)c3ccccc3)C(=O)C(=O)N2CCCN(C)C)cc1OC` (centres undefined), the cell count in [1] is 399. Also, the inhibition in assay [1] was -2.9% (inactive); in [2], -92.3% (inactive); in [4] it was 18.2% (inactive); in assay [9], 26.4% (inactive). Besides, in assay [2], the nuclei count stood at 157%. Moreover, the z-score was 0.261 in assay [3] (setting [10]), -0.731 in [3] (setting [11]) and -0.508 in assay [3] (setting [12]). Further, the fluorescence slope in assay [5] is -0.463 (inactive); in assay [7], 0.00492 (inactive). Besides, the NADPH fluorescence slope in assay [6] was -0.000127 (inactive). The outcome in [8] was inactive.
For `C=C(C)CSc1nc(N)c2c3c(sc2n1)CCC3`, the cell count in [1] came out at 394. Moreover, the inhibition in [1] was -3.4% (inactive); in [2], 2.9% (inactive); in assay [4], 5.42% (inactive); in [9], -7.33% (inactive). Also, the nuclei count in assay [2] is 149%. For the same molecule, the z-score in assay [3] (setting [10]) was -1.07; in assay [3] (setting [11]) it was 1.64; in [3] (setting [12]), -0.412. Further, the fluorescence slope in assay [5] is -0.451 (inactive); in assay [7] it was 0.00788 (inactive). Also, in [6], the NADPH fluorescence slope was -0.000115 (inactive). Also, in assay [8], the call was inactive.
For the molecule `Oc1ccc2ccccc2c1C=NC12CN3CCN(CN(C3)C1)C2`, the cell count in assay [1] stood at 349. Besides, the inhibition in [1] is -5.7% (inactive); in assay [2] it was -45.1% (inactive); in [4], -2.59% (inactive); in assay [9], 1.64% (inactive). This molecule also showed a nuclei count in [2] of 163%. Moreover, the figures for the z-score in assay [3] (setting [10]), in assay [3] (setting [11]) and in [3] (setting [12]) were -0.271, 0.531 and 0.781, respectively. The fluorescence slope in assay [5] was -0.436 (inactive); in [7] it was 0.00489 (inactive). The NADPH fluorescence slope in assay [6] was -0.000124 (inactive). Further, the molecule was called inactive in assay [8].
For the molecule `CCOC(=O)Oc1ccc2c(c1)C(C)=CC(C)(C)N2C(=O)OCC`, in assay [1], the cell count is 618. Also, the inhibition in assay [1] is 2.2% (inactive); in assay [2] it was -42% (inactive); in assay [4], -13.3% (inactive); in assay [9] it was -7.72% (inactive). In assay [2], this molecule returned a nuclei count of 115%. For the same molecule, the z-score in [3] (setting [10]) was 1.01; in assay [3] (setting [11]), 0.72; in assay [3] (setting [12]), 0.465. For the same molecule, the values for the fluorescence slope in assay [5] and in [7] were -0.433 (inactive) and 0.00572 (inactive), respectively. Besides, the NADPH fluorescence slope in assay [6] was -4.7e-05 (inactive). Also, the result in assay [8] was inactive.
